An excerpt weighted towards active compounds, which were near 3% of everything screened.
HTR1A agonist: human 5-HT1a receptor agonists, primary screen, cell-based, CHO, Ga15 NFAT-bla reporter | 65,000 compounds, 0.56% hits | 5-hydroxytryptamine receptor 1A (Homo sapiens), P08908 | CHO 5-HT1a Ga15 NFAT-bla reporter, FRET ratio; 0% basal, 100% maximal reference agonist | activation, % at 10 µM;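 active = activation above the screen-wide mean activation plus 3 SD, cut at about 19% in these data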;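 note: 0% = DMSO wells and 100% = 5-CT at EC100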
S1P3 agonist: human S1P3 receptor agonists, primary screen, cell-based, primary and confirmation, NFAT-BLA reporter; AID 373, 2006; S1P3 NFAT-BLA reporter cells, agonism, FRET ratio; relative to 1 µM S1P, basal subtracted; activation, % at 4.5 µM; Sphingosine 1-phosphate receptor 3 (Homo sapiens), Q99500; 60,000 compounds, 0.1% hits;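 active = activation above the screen-wide mean plus 3 SD, cut at about 4.5% in these data, passing the limit was not always enough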
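Measure – % activation relative to 1 µM S1P (100%), per plate · System – stable CHO line with human S1P3, Gα16, NFAT-BLA reporter · Timing – cells plated overnight, compound 4 h 37 °C, substrate 2 h RT · Technique – fluorescent BLA substrate, ex 405 nm, em 460/535 nm ratio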
S1P1 ag-PAM: S1P1 agonists and agonism potentiators, primary screen, cell-based, primary and confirmation screens, CRE-bla reporter; activation, % at 9.5 µM; Sphingosine 1-phosphate receptor 1 (Homo sapiens), P21453; S1P1 CRE-bla cells, forskolin, beta-lactamase FRET, potentiator mode; S1P1 agonist co-added at EC20, 2 nM; 100% = saturating reference agonist, 0% = basal; 56,000 compounds, 0.57% hits;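 active = activation above a cutoff set at the mean activation of all tested compounds plus 3 SD, cut at about 54% in these data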;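 note: forskolin at 4 µM as EC80 and the EC20 agonist is SEW2871; 100% = SEW2871 at its EC100 plus forskolin at EC80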
Target sequence (P21453 whole entry, looked up): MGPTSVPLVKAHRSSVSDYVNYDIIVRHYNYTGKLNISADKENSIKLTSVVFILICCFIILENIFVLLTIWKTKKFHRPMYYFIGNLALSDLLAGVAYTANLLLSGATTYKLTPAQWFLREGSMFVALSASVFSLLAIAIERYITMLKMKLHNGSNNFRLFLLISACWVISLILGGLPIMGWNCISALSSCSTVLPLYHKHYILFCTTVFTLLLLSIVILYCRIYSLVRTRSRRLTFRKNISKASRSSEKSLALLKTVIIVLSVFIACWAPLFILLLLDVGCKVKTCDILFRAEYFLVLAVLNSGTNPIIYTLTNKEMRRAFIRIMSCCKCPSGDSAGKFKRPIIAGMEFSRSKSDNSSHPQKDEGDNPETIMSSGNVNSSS
HTR1E antagonist: 5-HT1E receptor antagonists, primary screen, cell-based, HTS; 5-hydroxytryptamine receptor 1E (Homo sapiens), P28566; CHO 5-HT1E Ga15 NFAT-bla reporter, FRET, antagonist; inhibition, % at 6 µM; 65,000 compounds, 0.99% hits;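 active = inhibition above a set limit, the mean inhibition across every tested compound plus 3 SD, cut at about 29% in these data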;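 note: signal is the 460 over 535 nm emission ratio of beta-lactamase substrate; 0% = agonist plus DMSO wells and 100% = wells without agonist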
5HT1E ag: 5-HT1E receptor agonists, primary screen, cell-based, HTS; 5-hydroxytryptamine receptor 1E (Homo sapiens), P28566; CHO 5-HT1E Ga15 NFAT-bla reporter, FRET; 0% DMSO wells, 100% control agonist wells; activation, % at 6 µM; 65,000 compounds, 0.69% hits; AID 574, 2007;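 active = activation above a set limit, the screen-wide mean activation plus 3 SD, cut at about 8.5% in these data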;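 note: 100% = positive control agonist at 1 µM giving full maximal response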
5HT1a antag: human 5-HT1a receptor antagonists, primary screen, cell-based, CHO, Ga15 NFAT-bla reporter | 5-hydroxytryptamine receptor 1A (Homo sapiens), P08908 | CHO 5-HT1a Ga15 NFAT-bla reporter, antagonist mode | inhibition, % at 10 µM | 62,000 compounds, 0.68% hits | AID 612, 2007;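 active = inhibition above the mean of all tested compounds plus 3 SD, cut at about 43% in these data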;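 note: receptor stimulated by 5-CT agonist at 100 nM near EC80; beta-lactamase reporter measured by ratiometric fluorescence of a cleavable substrate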
An asterisk follows results filed as active; x = no result given.

SMILES	HTR1A agonist	S1P3 agonist	S1P1 ag-PAM	HTR1E antagonist	5HT1E ag	5HT1a antag
O=C(CN1CCOc2ccccc21)N1CCN(c2cccc(Cl)c2)CC1	1.0	-0.9	5.0	10.4	1.3	16.4
CCCOC(=O)c1ccc(Nc2cc(C)nc3ncnn23)cc1	105.1*	0.0	-8.0	-17.5	0.4	-22.1
CC(C)c1cc(C(F)(F)F)n2nc(C(=O)Nc3ccc4c(c3)OCO4)cc2n1	1.3	0.3	101.5*	23.6	0.3	12.6
COC(=O)c1ccc(OCC2c3cc(OC)c(OC)cc3CCN2C(=O)c2ccco2)cc1 (centres undefined)	3.1	x	x	36.2*	0.2	23.1
COc1ccc(OCC(O)Cn2c(=N)n(Cc3ccccc3)c3ccccc32)cc1 (centres undefined)	-3.4	-1.3	9.3	11.7	-1.7	47.5*
Cc1cccc(N2CCN(C(=O)c3ccncc3)CC2)c1C	2.2	-0.4	x	-3.5	18.7*	-6.9
CCN(CC)S(=O)(=O)c1cccc(C(=O)OCc2cc(=O)n3nc(C)sc3n2)c1	-2.0	0.0	-12.5	-3.5	0.0	0.5
O=C(Oc1c(CN2CCOCC2)cc(Cl)c2cccnc12)c1ccc(F)cc1	-1.0	-0.6	-8.1	36.7*	2.1	17.4
COC(=O)c1cc(=O)n(C2CC2)c(=NC2CC2)s1	1.1	x	x	31.2*	-0.3	6.4
CC(C)=CCSc1nnc([C@@H](NC(=O)OC(C)(C)C)C(C)C)o1	0.3	0.7	-7.4	7.5	-0.8	0.7
Cc1nn(-c2nc3ccccc3s2)c(N)c1-c1ccccc1	-0.6	-0.7	95.3*	18.2	0.8	16.2
CS(=O)(=O)c1ccc2nc(NC(NC(=O)c3ccco3)(C(F)(F)F)C(F)(F)F)sc2c1	0.2	-0.9	-5.6	6.9	-0.4	x
Cc1cccc(OCC(O)Cn2c(=N)n(CCN3CCCCC3)c3ccccc32)c1 (centres undefined)	7.4	-1.7	-7.1	5.8	0.1	68.4*
CCOC(=O)c1[nH]c(C)c(C(=O)c2cc(F)ccc2F)c1C	-6.3	-1.1	-7.8	56.1*	-0.2	49.7*
CCOc1cc(-c2cc(-c3ccc(N)cc3)nc(N)c2C#N)ccc1O	5.8	1.3	0.5	30.2*	2.5	4.2
COC(=O)C1=C(C)N(c2cc(Cl)cc(Cl)c2)C(=O)C1	-1.1	x	x	-2.1	1.2	-4.9
Cc1cc(N2CCN(C3CCCC3)CC2)n2nc(C)c(-c3ccccc3)c2n1	2.0	0.8	-3.0	-7.7	-0.3	-7.2
O=C(CSc1nc2ccccc2[nH]1)NCCN1CCCCC1	-3.7	-0.2	-39.2	-7.8	-1.1	9.1
COc1ccc(CC(C)N2CCN(c3ccccc3OC)CC2)cc1OC (centres undefined)	-0.2	-1.3	5.0	7.5	1.3	98.2*
CCOc1ccccc1CN(CCc1ccc2c(c1)OCO2)Cc1ccccn1	0.9	-1.0	-15.5	1.9	-0.7	48.4*
Cc1nn(C)cc1C1C2=C(CC(C)(C)CC2=O)OC2=C1C(=O)CC(C)(C)C2	3.5	-4.1	-5.6	-7.7	0.7	x
COc1ccc(OCc2nnc(SC3CCOC3=O)n2-c2ccccc2)cc1 (centres undefined)	-1.8	-0.9	-4.5	2.2	0.0	-17.6
Cn1c(SCCS(=O)(=O)c2ccc(Cl)cc2)nnc1-c1ccccc1	-2.8	-0.9	-6.0	3.9	-0.4	-9.2

High-throughput results: PubChem, The Scripps Research Institute Molecular Screening Center
